In ChEMBL document CHEMBL3286348, “Undecaprenyl diphosphate synthase inhibitors: antibacterial drug leads” (J Med Chem, 2014):
In brackets after ≈: the same amount, converted by molar mass.

Tests used:
[1] = Inhibition of Escherichia coli UPPS-mediated condensation of FPP with IPP by spectrophotometric analysis
Procedure, shortened: (§1)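 Continuous spectrophotometric assay of FPP + IPP condensation by purified recombinant UPPS (EcUPPS or SaUPPS): 350 μM IPP, 35 μM FPP, 400 μM MESG to follow PPi release, 20 mM Tris·HCl pH 7.5, 0.01% v/v Triton X-100, 1 mM MgCl2.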

[2] = Inhibition of Staphylococcus aureus UPPS-mediated condensation of FPP with IPP by spectrophotometric analysis; procedure, shortened: as §1
[3] = system: Bacillus subtilis; assay: Antibacterial activity against Bacillus subtilis subsp. subtilis ATCC 6051 after 12 to 16 hrs by broth dilution method; type: functional, organism-based
Procedure, shortened: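 Microbroth dilution: 16 h LB culture diluted 50-fold, grown to OD600 ∼0.4, diluted 500-fold into LB and plated. Compound serially diluted from 0.5 mM; incubation 12–16 h at 37 °C; growth read as absorbance at 570 nm. IC50 by nonlinear regression, averaged over two independent experiments.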

[4] = system: Escherichia coli; assay: Antibacterial activity against Escherichia coli ATCC 29425 after 3 hrs by MTT assay; type: functional, organism-based; conditions: ATCC 29425, 3 h
Procedure, shortened: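 Overnight (16 h) culture diluted 50-fold into LB, grown to OD600 ∼0.4, then diluted 500-fold and plated. Compound 2-fold serial dilutions from 0.3 mM; 3 h at 37 °C to mid-exponential phase. Viability read by MTT (2–4 h, then detergent 2 h at 23 °C in dark), absorbance 570 nm. IC50 by nonlinear regression, mean of two independent experiments.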

[5] = system: Saccharomyces cerevisiae; assay: Toxicity in Saccharomyces cerevisiae ATCC 208352 after 36 hrs by broth dilution method; type: organism-based; conditions: ATCC 208352, 36 h
Procedure, shortened: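 Yeast growth inhibition run in YPD medium: inoculum prepared by 50-fold dilution, growth to OD600 ∼0.4, then 500-fold dilution. Compound serially diluted from 0.5 mM; plates held 36 h at 37 °C; absorbance at 570 nm. IC50 by nonlinear regression, mean of two independent experiments.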

[6] = system: Bacillus subtilis; assay: Antibacterial activity against Bacillus subtilis 168 after 16 hrs by microbroth dilution method; type: functional; conditions: subsp. subtilis str. 168, 16 h
Procedure, shortened: (§2)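 Stationary-phase cultures grown in LB broth at 37 °C, adjusted to OD600 0.016 in LB, then added to 96-well plates. 2-fold dilutions from 0.25 to 64 μg mL–1, with kanamycin (1–32 μg mL–1) and DMSO as controls. Incubated covered at 37 °C for 16 h with shaking. MIC taken as the lowest concentration suppressing at least 99% of growth, judged by turbidity.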

[7] = system: Bacillus anthracis; assay: Antibacterial activity against Bacillus anthracis Sterne after 16 hrs by microbroth dilution method; type: functional
[8] = system: Staphylococcus aureus; assay: Antibacterial activity against methicillin-resistant Staphylococcus aureus USA300 after 16 hrs by microbroth dilution method; type: functional; conditions: USA300, 16 h
Procedure, shortened: (§3)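 Stationary-phase cultures grown in brain–heart infusion medium at 37 °C, adjusted to OD600 0.016 in BHI, then plated. 2-fold dilutions from 0.25 to 64 μg mL–1 with DMSO as vehicle control. Kanamycin (1–32 μg mL–1) was the control for L. monocytogenes and gentamycin (1–64 μg mL–1) for S. aureus and E. faecalis. Incubated covered at 37 °C for 16 h with shaking. MIC was the concentration giving at least 99% growth suppression by turbidity.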

[9] = system: Enterococcus faecalis; assay: Antibacterial activity against vancomycin-resistant Enterococcus faecalis U503 after 16 hrs by microbroth dilution method; type: functional; conditions: U503, 16 h; procedure, shortened: as §3
[10] = system: Listeria monocytogenes; assay: Antibacterial activity against Listeria monocytogenes 4b F2365 after 16 hrs by microbroth dilution method; type: functional; conditions: 4b F2365, 16 h; procedure, shortened: as §3
[11] = system: Pseudomonas putida; assay: Antibacterial activity against Pseudomonas putida after 16 hrs by microbroth dilution method; type: functional; procedure, shortened: as §2
[12] = system: Escherichia coli; assay: Antibacterial activity against Escherichia coli MC4100 after 16 hrs by microbroth dilution method; type: functional; conditions: MC4100, 16 h; procedure, shortened: as §2
[13] = system: Enterococcus faecalis; assay: Antibacterial activity against vancomycin-resistant Enterococcus faecalis U503 after 16 hrs by microbroth dilution method in presence of vancomycin; type: functional; conditions: U503, 16 h
[14] = system: Bacillus anthracis; assay: Antibacterial activity against Bacillus anthracis Sterne after 16 hrs by microbroth dilution method in presence of ampicillin; type: functional

| SMILES | IC50 [1] [µM] | IC50 [2] [µM] | IC50 [3] [µM] | IC50 [4] [µM] | IC50 [5] [µM] | MIC [6] [mg/L] | MIC [7] [mg/L] | MIC [8] [mg/L] | MIC [9] [mg/L] | MIC [10] [mg/L] | MIC [11] [mg/L] | MIC [12] [mg/L] | MIC [13] [mg/L] | MIC [14] [mg/L] |
| --- | --- | --- | --- | --- | --- | --- | --- | --- | --- | --- | --- | --- | --- | --- |
| CN1C(=O)/C(=C/c2ccc(-c3cc(Cl)ccc3Cl)o2)SC1=S | > 200 | > 200 | > 200 | > 200 | > 200 |  |  |  |  |  |  |  |  |  |
| CC1=CC(=O)/C(=C\N2C(=O)/C(=C/c3cccc(O)c3)SC2=S)C(=O)O1 | > 100 | > 100 | > 200 | > 200 | > 200 |  |  |  |  |  |  |  |  |  |
| COc1cccc(/C=C2\SC(=S)N(Cc3ccco3)C2=O)c1OC | > 100 | > 100 | > 200 | > 200 | > 200 |  |  |  |  |  |  |  |  |  |
| CCOc1cccc(/C=C2\SC(=S)N(Cc3ccco3)C2=O)c1O | > 100 | > 100 | > 200 | > 200 | > 200 |  |  |  |  |  |  |  |  |  |
| O=C1/C(=C/c2ccc(Cl)cc2Cl)SC(=S)N1Cc1ccco1 | > 100 | > 100 | > 200 | > 200 | > 200 |  |  |  |  |  |  |  |  |  |
| O=C(O)c1ccc(N2C(=O)/C(=C/c3ccc(Br)cc3)SC2=S)cc1 | > 200 | 170 | > 200 | > 200 | > 200 |  |  |  |  |  |  |  |  |  |
| O=C1/C(=C\c2cccc(O)c2O)SC(=S)N1Cc1ccco1 | > 100 | 5.3 | > 200 | > 200 | > 200 |  |  |  |  |  |  |  |  |  |
| O=C(O)CCN1C(=O)/C(=C/c2ccc(-c3ccc(Cl)cc3Cl)o2)SC1=S | 2.1 | 2.4 | 0.43 | > 200 | 180 | 0.125 (≈ 0.292 µM) | 0.25 (≈ 0.584 µM) | 4 (≈ 9.34 µM) | 4 (≈ 9.34 µM) | 0.125 (≈ 0.292 µM) | > 64 | > 64 |  |  |
| CC(=O)c1ccc(-c2ccc(/C=C3\SC(=S)N(c4ccccc4)C3=O)o2)cc1 | 85 | 32 | > 200 | > 200 | > 200 |  |  |  |  |  |  |  |  |  |
| CCOc1cc(/C=C2\SC(=S)N(c3ccc(F)cc3)C2=O)ccc1O | 41 | 150 | > 200 | > 200 | > 200 |  |  |  |  |  |  |  |  |  |
| O=C(O)CCCCCN1C(=O)/C(=C/c2ccc(-c3cc(Cl)ccc3Cl)o2)SC1=S | > 100 | 3.8 | 5.6 | > 200 | > 200 |  |  |  |  |  |  |  |  |  |
| Cc1cc(Cl)ccc1-c1ccc(/C=C2\SC(=S)N(CC(=O)O)C2=O)o1 | 260 |  | 2.9 | > 200 | > 200 |  | 1 (≈ 2.54 µM) | 8 (≈ 20.3 µM) | 1 (≈ 2.54 µM) | 4 (≈ 10.2 µM) | > 64 | > 64 | 1.78 | 1.24 |
| CCN1C(=O)/C(=C/c2ccc(OCC(=O)O)cc2)SC1=S | > 100 | > 100 | > 200 | > 200 | > 200 |  |  |  |  |  |  |  |  |  |
| CCN1C(=O)/C(=C/c2ccc(OC)cc2)SC1=S | > 100 | > 100 | > 200 | > 200 | > 200 |  |  |  |  |  |  |  |  |  |
| Cc1ccc(-c2ccc(/C=C3\SC(=S)N(CCCC(=O)O)C3=O)o2)c([N+](=O)[O-])c1 | > 100 | 5.7 | 3.2 | > 200 | > 200 |  |  |  |  |  |  |  |  |  |
| CCOc1cc(/C=C2\SC(=S)N(c3cccc(F)c3)C2=O)ccc1OC(=O)c1cccs1 | > 200 | > 200 | > 200 | > 200 | > 200 |  |  |  |  |  |  |  |  |  |
| CN(C)c1ccc(/C=C2\SC(=S)N(Cc3ccco3)C2=O)cc1 | > 100 | > 100 | > 200 | > 200 | > 200 |  |  |  |  |  |  |  |  |  |
